{
  "source": "ChEMBL document CHEMBL4002606",
  "about": "“Discovery of FZU-03,010 as a self-assembling anticancer amphiphile for acute myeloid leukemia” (Bioorg Med Chem Lett, 2017)",
  "key": {"[1]": {"test_system": "HL-60", "assay": "Induction of apoptosis in human HL60 cells assessed as late apoptotic cells at 2 uM after 24 hrs by Annexin V-PE/7AAD staining based flow cytometry (reference value: 3.64%)", "assay_type": "functional"}, "[2]": {"test_system": "HL-60", "assay": "Induction of apoptosis in human HL60 cells assessed as necrotic cells at 2 uM after 24 hrs by Annexin V-PE/7AAD staining based flow cytometry (reference value: 1.08%)", "assay_type": "functional"}, "[3]": {"test_system": "HL-60", "assay": "Growth inhibition of human HL60 cells at 20 uM after 48 hrs by MTT assay relative to control", "assay_type": "functional", "conditions": "HL-60, 48 h, read-out: GI"}, "[4]": {"test_system": "HL-60", "assay": "Growth inhibition of human HL60 cells at 0.63 uM after 48 hrs by MTT assay relative to control", "assay_type": "functional", "conditions": "HL-60, 48 h, read-out: GI"}, "[5]": {"test_system": "HL-60", "assay": "Induction of apoptosis in human HL60 cells assessed as live cells at 2 uM after 24 hrs by Annexin V-PE/7AAD staining based flow cytometry (reference value: 90.9%)", "assay_type": "functional"}, "[6]": {"test_system": "HL-60", "assay": "Growth inhibition of human HL60 cells at 1.25 uM after 48 hrs by MTT assay relative to control", "assay_type": "functional", "conditions": "HL-60, 48 h, read-out: GI"}, "[7]": {"test_system": "HL-60", "assay": "Growth inhibition of human HL60 cells after 48 hrs by MTT assay", "assay_type": "functional, cell-based", "conditions": "HL-60, 48 h", "outline": "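HL-60 human promyelocytic leukemia cells; proliferation inhibition of the cells measured and reported as IC50; values are mean ± SE of at least three independent experiments.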"}, "[8]": {"test_system": "HL-60", "assay": "Induction of apoptosis in human HL60 cells assessed as early apoptotic cells at 2 uM after 24 hrs by Annexin V-PE/7AAD staining based flow cytometry (reference value: 4.42%)", "assay_type": "functional"}, "[9]": {"test_system": "HL-60", "assay": "Growth inhibition of human HL60 cells at 10 uM after 48 hrs by MTT assay relative to control", "assay_type": "functional", "conditions": "HL-60, 48 h, read-out: GI"}, "[10]": {"test_system": "HL-60", "assay": "Growth inhibition of human HL60 cells at 2.5 uM after 48 hrs by MTT assay relative to control", "assay_type": "functional", "conditions": "HL-60, 48 h, read-out: GI"}, "[11]": {"assay": "Stability of the compound in DMSO/deionized water post nanoparticle formation after 3 weeks", "assay_type": "physicochemical", "conditions": "504 h"}, "[12]": {"test_system": "HL-60", "assay": "Growth inhibition of human HL60 cells at 40 uM after 48 hrs by MTT assay relative to control", "assay_type": "functional", "conditions": "HL-60, 48 h, read-out: GI"}, "[13]": {"test_system": "HL-60", "assay": "Growth inhibition of human HL60 cells at 5 uM after 48 hrs by MTT assay relative to control", "assay_type": "functional", "conditions": "HL-60, 48 h, read-out: GI"}},
  "data": [
    {"molecule": "C[C@H]1[C@H](C)CC[C@]2(C(=O)N3CCNCC3)CC[C@]3(C)C(=CC[C@@H]4[C@@]5(C)Cc6cn[nH]c6C(C)(C)[C@@H]5CC[C@]43C)[C@H]12", "values": [
      {"measurement": "Activity", "setting": "[1]", "result": 3.89, "unit": "%"},
      {"measurement": "Activity", "setting": "[2]", "result": 0.439, "unit": "%"},
      {"measurement": "inhibition of growth at 20 µM", "setting": "[3]", "result": 93.5, "unit": "%"},
      {"measurement": "inhibition of growth at 0.63 µM", "setting": "[4]", "result": 14.7, "unit": "%"},
      {"measurement": "Activity", "setting": "[5]", "result": 76.5, "unit": "%"},
      {"measurement": "inhibition of growth at 1.25 µM", "setting": "[6]", "result": 66.4, "unit": "%"},
      {"measurement": "IC50", "setting": "[7]", "result": 910, "unit": "nM"},
      {"measurement": "Activity", "setting": "[8]", "result": 19.1, "unit": "%"},
      {"measurement": "inhibition of growth at 10 µM", "setting": "[9]", "result": 95, "unit": "%"},
      {"measurement": "inhibition of growth at 2.5 µM", "setting": "[10]", "result": 86, "unit": "%"},
      {"measurement": "Stability", "setting": "[11]", "result": "Stable"},
      {"measurement": "inhibition of growth at 40 µM", "setting": "[12]", "result": 94, "unit": "%"},
      {"measurement": "inhibition of growth at 5 µM", "setting": "[13]", "result": 91.6, "unit": "%"}
    ]}
  ]
}
